Measurements of several laboratories.
Each line is one published result; the experiments were not run side by side.
GHSR: Growth hormone secretagogue receptor type 1 (GHSR, Homo sapiens, UniProt Q92847)
CA12: Carbonic anhydrase 12 (CA12, Homo sapiens, UniProt O43570)
DRD3: D(3) dopamine receptor (DRD3, Homo sapiens, UniProt P35462)
ACE: Angiotensin-converting enzyme (ACE, Homo sapiens, UniProt P12821)
GLP1R: Glucagon-like peptide 1 receptor (GLP1R, Homo sapiens, UniProt P43220)

With `CC[C@H](C)[C@H](NC(=O)[C@H](C)NC(=O)[C@H](CCCNC(=N)N)NC(=O)[C@H](CCC(=O)O)NC(=O)[C@H](CCCNC(=N)N)NC(=O)[C@H](CCC(=O)O)NC(=O)[C@H](CC(C)C)NC(=O)[C@H](CC(C)C)NC(=O)[C@H](CCCNC(=N)N)NC(=O)[C@H](CCCNC(=N)N)NC(=O)[C@H](CCC(N)=O)NC(=O)[C@H](Cc1c[nH]cn1)NC(=O)[C@H](CCC(=O)O)NC(=O)[C@@H]1CCCN1C(=O)[C@H](CO)NC(=O)[C@H](CC(C)C)NC(=O)[C@H](Cc1ccccc1)NC(=O)[C@H](Cc1c[nH]c2ccccc12)NC(=O)[C@H](CO)NC(=O)CN)C(=O)N1CCC[C@H]1C(=O)N1CCC[C@H]1C(=O)N1CCC[C@H]1C(=O)N1CCC[C@H]1C(=O)N[C@H](C(=O)N[C@H](C(=O)N1CCC[C@H]1C(=O)N[C@@H](CC(C)C)C(=O)O)C(C)C)C(C)C` the EC50 was 0.16 µM (GHSR; calcium signal, agonist, fluorescence).
`O=C(Nc1ccc2c(c1)C=CCP(=O)(O)O2)c1ccc(F)cc1` has a Ki of 0.004 µM (CA12; enzyme activity, inhibitor, stopped-flow).
The EC50 of `CC[C@H](C)[C@H](NC(=O)[C@H](C)NC(=O)[C@H](C)NC(=O)[C@H](CCC(=O)O)NC(=O)[C@H](CCCNC(=N)N)NC(=O)[C@H](C)NC(=O)[C@H](CC(C)C)NC(=O)[C@H](CC(C)C)NC(=O)[C@H](CCCNC(=N)N)NC(=O)[C@H](CCCNC(=N)N)NC(=O)[C@H](C)NC(=O)[C@H](Cc1c[nH]cn1)NC(=O)[C@H](CCC(=O)O)NC(=O)[C@@H]1CCCN1C(=O)[C@H](CO)NC(=O)[C@H](CC(C)C)NC(=O)[C@H](Cc1ccccc1)NC(=O)[C@H](Cc1c[nH]c2ccccc12)NC(=O)[C@H](CO)NC(=O)CN)C(=O)N1CCC[C@H]1C(=O)N1CCC[C@H]1C(=O)N1CCC[C@H]1C(=O)N1CCC[C@H]1C(=O)N[C@H](C(=O)N[C@H](C(=O)N1CCC[C@H]1C(=O)N[C@@H](CC(C)C)C(=O)O)C(C)C)C(C)C` is reported as 0.15 µM (GHSR; calcium signal, agonist, fluorescence).
For `O=C(Nc1cccc(C(F)(F)F)c1)Nc1ccc2c(c1)C=CCP(=O)(O)O2`, the Ki was over 10 µM (CA12; enzyme activity, inhibitor, stopped-flow).
For `Cc1[nH]c(C)c(S(=O)(=O)Nc2ccc(S(F)(F)(F)(F)F)c(Cl)c2)c1C(=O)N1CCC(F)(F)C1`, the IC50 was 1.1 µM (DRD3; β-arrestin recruitment, antagonist).
`CC[C@H](C)[C@H](NC(=O)[C@H](C)NC(=O)[C@H](C)NC(=O)[C@H](CCC(=O)O)NC(=O)[C@H](CCCNC(=N)N)NC(=O)[C@H](C)NC(=O)[C@H](CC(C)C)NC(=O)[C@H](CC(C)C)NC(=O)[C@H](CCCNC(=N)N)NC(=O)[C@H](CCCNC(=N)N)NC(=O)[C@H](CCC(=O)O)NC(=O)[C@H](Cc1c[nH]cn1)NC(=O)[C@H](CCC(=O)O)NC(=O)[C@@H]1CCCN1C(=O)[C@H](CO)NC(=O)[C@H](CC(C)C)NC(=O)[C@H](Cc1ccccc1)NC(=O)[C@H](Cc1c[nH]c2ccccc12)NC(=O)[C@H](CO)NC(=O)CN)C(=O)N1CCC[C@H]1C(=O)N1CCC[C@H]1C(=O)N1CCC[C@H]1C(=O)N1CCC[C@H]1C(=O)N[C@H](C(=O)N1CCC[C@H]1C(=O)N1CCC[C@H]1C(=O)N[C@@H](CC(C)C)C(=O)O)C(C)C` gave an EC50 of 0.27 µM (GHSR; calcium signal, agonist, fluorescence).
For `O=C(Nc1ccc2c(c1)C=CCP(=O)(O)O2)c1ccc(Br)cc1`, the Ki was 0.0844 µM (CA12; enzyme activity, inhibitor, stopped-flow).
`CC(C)[C@H](NC(=O)[C@@H](N)CCC(=O)O)C(=O)N[C@@H](CC(N)=O)C(=O)N[C@@H](Cc1ccc(O)cc1)C(=O)N[C@@H](CC(=O)O)C(=O)O` has an IC50 of about 1550 µM (ACE; enzyme activity, inhibitor).
For `CCC(CNc1nc(-c2cn3ccnc3cc2C)nc2ccccc12)c1ccccc1` (centres unmarked), the IC50 was 4.59 µM (Sodium-dependent dopamine transporter (SLC6A3, Homo sapiens, UniProt Q01959); ligand displacement, radioligand).
For `CC(C)C[C@H](NC(=O)[C@@H](N)C(C)C)C(=O)N[C@@H](CO)C(=O)N1CCC[C@H]1C(=O)N[C@@H](CCC(N)=O)C(=O)O`, the IC50 was 105 µM (ACE; enzyme activity, inhibitor, absorbance).
`CC[C@H](C)[C@H](NC(=O)[C@H](Cc1ccccc1)NC(=O)[C@H](CC(=O)O)NC(=O)[C@H](CCCNC(=N)N)NC(=O)[C@@H](NC(=O)[C@H](C)NC(=O)[C@H](CCCCN)NC(=O)[C@H](CCCNC(=N)N)NC(=O)[C@H](CCC(=O)O)NC(=O)[C@H](CC(C)C)NC(=O)[C@H](CC(C)C)NC(=O)[C@H](CCC(=O)O)NC(=O)[C@H](CC(=O)O)NC(=O)[C@H](Cc1c[nH]c2ccccc12)NC(=O)[C@H](CC(C)C)NC(=O)[C@H](CO)NC(=O)[C@@H](NC(=O)[C@H](Cc1ccccc1)NC(=O)[C@H](CCC(=O)O)NC(=O)[C@H](CC(C)C)NC(=O)[C@H](CCC(=O)O)NC(=O)CNC(=O)[C@@H]1CCCN1)[C@@H](C)O)C(C)C)C(=O)N[C@@H](C)C(=O)N[C@@H](Cc1c[nH]cn1)C(=O)N[C@@H](CC(C)C)C(=O)N[C@@H](CCCCN)C(=O)N[C@@H](CCC(N)=O)C(=O)O` gave an IC50 of 1.61 µM (GLP1R; calcium signal, antagonist, fluorescence).
`COC(=O)c1ccc(NS(=O)(=O)c2c(C)[nH]c(C)c2C(=O)N2CCC(F)(F)C2)cc1Cl` has an IC50 of 33 µM (DRD3; β-arrestin recruitment, antagonist).
With `N#C[Se]CCCCOc1ccc2c(-c3ccccc3)cc(=O)oc2c1` the Ki was 0.296 µM (CA12; enzyme activity, inhibitor, stopped-flow).
For `O=C(Nc1ccc(C(F)(F)F)cc1)Nc1ccc2c(c1)C=CCP(=O)(O)O2`, the Ki was over 10 µM (CA12; enzyme activity, inhibitor, stopped-flow).
`CC(C)C[C@H](NC(=O)[C@H](CCC(=O)O)NC(=O)[C@H](C)NC(=O)[C@@H](NC(=O)[C@H](Cc1ccccc1)NC(=O)[C@H](CC(C)C)NC(=O)[C@H](CCCNC(=N)N)NC(=O)[C@H](C)NC(=O)[C@H](C)NC(=O)[C@H](CCCCN)NC(=O)[C@H](CCC(=O)O)NC(=O)[C@H](CO)NC(=O)[C@H](CC(C)C)NC(=O)[C@H](Cc1ccc(O)cc1)NC(=O)[C@H](CCC(=O)O)NC(=O)[C@H](CC(=O)O)NC(=O)[C@H](CC(C)C)NC(=O)[C@H](CC(C)C)NC(=O)[C@H](CCC(=O)O)NC(=O)[C@@H](NC(=O)[C@H](Cc1ccccc1)NC(=O)[C@H](CCC(=O)O)NC(=O)[C@H](CCC(=O)O)NC(=O)[C@H](CCC(=O)O)NC(=O)[C@H](C)NC(=O)[C@@H](N)CO)[C@@H](C)O)C(C)C)C(=O)N[C@@H](CCCCN)C(=O)N[C@@H](CCCCN)C(=O)O` gave an IC50 of 15.7 µM (GLP1R; calcium signal, antagonist, fluorescence).
With `O=C(Nc1ccc2c(c1)C=CCP(=O)(O)O2)c1cccs1` the Ki was 0.0746 µM (CA12; enzyme activity, inhibitor, stopped-flow).
`NC(=O)CC[C@H](N)C(=O)NCC(=O)NCC(=O)N[C@@H](CC(=O)O)C(=O)N[C@@H](Cc1ccccc1)C(=O)O` has an IC50 of about 1090 µM (ACE; enzyme activity, inhibitor).
For `Cc1[nH]c(C)c(S(=O)(=O)Nc2ccc(S(F)(F)(F)(F)F)cc2)c1C(=O)N1CCC(F)(F)C1`, the IC50 was 2.3 µM (DRD3; β-arrestin recruitment, antagonist).
`O=C(Nc1ccc2c(c1)C=CCP(=O)(O)O2)c1ccccc1I` has a Ki of 0.0069 µM (CA12; enzyme activity, inhibitor, stopped-flow).
For `CCOC(=O)c1ccc(OC(=O)CCCCCN=C(N)N)cc1`, the IC50 was 0.426 µM (Kallikrein-2 (Homo sapiens, UniProt P20151); enzyme activity, inhibitor).
